The subject of series [1] is Rattus norvegicus. The series is described as follows: Ability to reduce the severity of PCP in immunosuppressed rats after(iv) administration of 10 mg/kg/day. Format: functional. As to conditions: in the assay text read “1.25 mg/kg/day” for “10 mg/kg/day”. Summed up:
(§1)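 Male Sprague-Dawley rats (150–200 g, barrier raised) were given corticosteroids to induce PCP. From week 6, groups of eight or more received the compound by single daily iv injection in 0.4 mL saline for 14 days, generally at 10 mg/kg. Rats were killed at the end of week 8. GMS-stained lung sections were scored from 0.5 to 4 (4 = >50% involvement), with saline and pentamidine control groups.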

The test system of a further series is Calf thymus DNA. The series is described as follows: DNA binding affinity at low ionic strength as change in midpoint. Format: nucleic-acid assay. Conditions: Bos taurus.
For series [2], the system named is Pneumocystis carinii. The experiment in a line: (§2) Ability to reduce the severity of PCP in immunosuppressed rats after (iv) administration of 10 mg/kg/day. Format: functional. In a few lines: as §1
Series [3] concerns Pneumocystis carinii. The experiment in a line: Ability to reduce the severity of PCP in immunosuppressed rats after (i.v.) administration of 10 mg/kg/day. Format: functional. As to conditions: route intravenous. In a few lines:
as §1

In series [4] the test system is Pneumocystis carinii. The series is described as §2. The series is classed as functional. Summed up: as §1
The source holds these as a separate data set.

The nature of series [5]: Cytotoxicity in […], spleen and kidneys for pathologic changes by light microscopy.+ = animals survived without observable distress. The series is classed as tissue-based. As to conditions: rat. Summed up: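 In corticosteroid-immunosuppressed rats given 14 daily iv doses for PCP, liver, spleen and kidneys were examined for pathology by light microscopy, and health was recorded daily. Toxicity was graded at 10 mg/kg or the highest dose tested on a scale from 0 (no local, clinical or histologic toxicity) to 4+ (≥50% of animals died).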

For series [6], the target named is T1, Serine protease 1 (Homo sapiens, UniProt P07477). The series is described as follows: Inhibition of trypsin by amidase assay.
The species named for series [7] is Rattus norvegicus. The series is described as follows: Ability to reduce the severity of PCP in histologic score (represents scattered cysts,25-50% lung involved with small intense areas of infection). The series is classed as functional. In a few lines:
as §1

The species named for series [8] is Rattus norvegicus. The series is described as follows: Ability to reduce the severity of PCP in histologic score (represents >50% lung involved with many intense areas of focal infection). Format: functional. Summed up: as §1
Series [9] has as its system Rattus norvegicus. The series is described as §2. The series is classed as functional. In a few lines: as §1
Series [10] in a line: Cytotoxicity in […], spleen and kidneys for pathologic changes by light microscopy.++ = most animals survived, with severe distress and marked local toxicity and some systemic toxicity and histopathologic abnormalities. Format: tissue-based. Conditions: rat. Summed up: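 Male Sprague-Dawley rats (150–200 g), corticosteroid-immunosuppressed to induce PCP; from week 6, single daily iv injection for 14 days, usually 10 mg/kg in 0.4 mL saline (lower if insoluble or toxic); killed end of week 8. Liver, spleen, kidneys examined by light microscopy; daily health observation; toxicity graded 0 to 4+ at 10 mg/kg or highest dose tested.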

The target in series [11] is T1, Serine protease 1. The series is described as follows: Inhibition of trypsin by amidase assay.
Series [12] concerns Rattus norvegicus. The experiment in a line: Ability to reduce the severity of PCP in immunosuppressed rats after (iv)administration; not tested in animals, Insoluble. Format: functional, organism-based.

Several values for one entry are separate records, joined by “and”; a condition that tells them apart may be missing. Identical values can stand only once.

T1 sequence (P07477 whole entry): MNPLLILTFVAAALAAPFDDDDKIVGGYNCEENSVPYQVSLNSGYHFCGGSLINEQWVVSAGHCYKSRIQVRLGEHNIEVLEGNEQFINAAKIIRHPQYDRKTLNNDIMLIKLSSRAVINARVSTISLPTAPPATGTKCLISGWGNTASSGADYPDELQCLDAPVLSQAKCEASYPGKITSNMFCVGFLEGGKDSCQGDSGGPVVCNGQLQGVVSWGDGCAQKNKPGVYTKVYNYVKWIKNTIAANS

Consider `Cl.N=C(N)c1ccc(OCCCCCCOc2ccc(C(=N)N)cc2[N+](=O)[O-])c([N+](=O)[O-])c1`, for which the No. of animals in the series with Rattus norvegicus [1] is reported as 1.
By ΔTm is commonly meant the shift of the melting midpoint relative to a reference. By Ki is commonly meant a dissociation constant, usually derived from enzyme kinetics or from competition with a known ligand. A low value points to tighter binding. On to `Cl.Cl.N=C(N)c1ccc(OCCCCOc2ccc(C(=N)N)cc2)cc1`, for which, in the series with Calf thymus DNA, the thermal shift (ΔTm) amounted to 8.3 °C. In addition, the No. of animals in the series with Pneumocystis carinii [2] was found to be 8; in the series with Pneumocystis carinii [3], 0; in the series with Pneumocystis carinii [4] it was 0. For the same molecule, in series [5], the Toxicity result is “Non-toxic”. At Serine protease 1 [6], this molecule gave an inhibition constant (Ki) of 1.5 µM.
Regarding `Cl.c1cc(C2=NCCN2)ccc1OCCCCCOc1ccc(C2=NCCN2)cc1`, the thermal shift (ΔTm) with Calf thymus DNA worked out at 10.5 °C. In addition, the No. of animals in the series filed under Rattus norvegicus [7] is 0; in the series filed under Rattus norvegicus [8] it was 0; with Pneumocystis carinii [4], 3. The same molecule had an inhibition constant Ki on Serine protease 1 [6] greater than 2000 µM.
Consider `COc1cc(C(=N)N)ccc1OCCCOc1ccc(C(=N)N)cc1OC.Cl.Cl`, for which the thermal shift (ΔTm) in the series on Calf thymus DNA was determined as 16.3 °C. Also, the No. of animals is 7 with Pneumocystis carinii [2], 0 in the series with Pneumocystis carinii [3] and 1 in the series on Pneumocystis carinii [4]. This molecule showed a Ki on Serine protease 1 [6] of 1.3 µM.
With `Cl.Cl.N=C(N)c1ccc(OCCCOc2ccc(C(=N)N)cc2N)c(N)c1`, the thermal shift (ΔTm) with Calf thymus DNA came to 13.6 °C. Further, the No. of animals with Pneumocystis carinii [2] was 2; in the series on Rattus norvegicus [9], 1; in the series filed under Rattus norvegicus [7], 0; in the series filed under Rattus norvegicus [8], 0; in the series on Pneumocystis carinii [4], 4. The molecule further yielded an inhibitory constant (Ki) on Serine protease 1 [6] of 5.8 µM.
`Cl.N=C(N)c1ccc(NCCCNc2ccc(C(=N)N)cc2[N+](=O)[O-])c([N+](=O)[O-])c1`: in the series with Calf thymus DNA, the ΔTm was 12.8 °C. The No. of animals with Rattus norvegicus [9] and in the series with Pneumocystis carinii [4] was 0 in each case. In addition, in series [10], the Toxicity entry was “most animals survived, with severe distress and marked local toxicity and some systemic toxicity and histopathologic abnormalities”. Moreover, the Ki on Serine protease 1 [6] was found to be 4.3 µM.
For the molecule `Cl.N=C(N)c1ccc(NCCCNc2ccc(C(=N)N)cc2)cc1`, the ΔTm in the series on Calf thymus DNA was 11.6 °C. The No. of animals is 5 and 2 in the series on Pneumocystis carinii [2]; 0 in the series listed under Rattus norvegicus [7]; 0 in the series listed under Rattus norvegicus [8]; 1 in the series with Pneumocystis carinii [4]. Also, in [5], the Toxicity entry is reported as “animals survived without observable distress”. The molecule also yielded an inhibitory constant (Ki) on Serine protease 1 [6] of 1.1 µM.
For the molecule `Cl.N=C(N)c1ccc(OCCCCOc2ccc(C(=N)N)cc2N)c(N)c1`, the shift in melting temperature (ΔTm) in the series with Calf thymus DNA worked out at 9.6 °C. In addition, the No. of animals is given as 2 in the series on Pneumocystis carinii [2]; 1 in the series on Rattus norvegicus [9]; 0 in the series filed under Rattus norvegicus [7]; 0 in the series filed under Rattus norvegicus [8]; 5 in the series on Pneumocystis carinii [4]. Further, the affinity on Serine protease 1 [6] corresponds to a Ki of 9.1 µM.
As to `Cl.N=C(N)c1ccc(OCCCCCOc2ccc(C(=N)N)cc2N)c(N)c1`, the ΔTm in the series with Calf thymus DNA stood at 10.8 °C. Further, the No. of animals in the series filed under Rattus norvegicus [7] is reported as 1; in the series filed under Rattus norvegicus [8] it was 0; in the series with Pneumocystis carinii [4], 5. Also, the Toxicity entry in series [5] was “animals survived without observable distress”. In addition, affinity on Serine protease 1 [6] was put at a Ki of 1.8 µM.
In the case of `Cl.N=C(N)c1ccc(OCCCCCCOc2ccc(C(=N)N)cc2N)c(N)c1`, the thermal shift (ΔTm) in the series with Calf thymus DNA is 9.5 °C. Also, the No. of animals is recorded as 3 in the series listed under Rattus norvegicus [7], 0 in the series listed under Rattus norvegicus [8] and 1 in the series on Pneumocystis carinii [4]. Further, the inhibitory constant (Ki) at Serine protease 1 [6] was found to be 293 µM.
`Cl.N=C(N)c1ccc(OCCOc2ccc(C(=N)N)cc2N)c(N)c1`: in the series with Calf thymus DNA, the thermal shift (ΔTm) worked out at 8.8 °C. Also, the No. of animals in the series listed under Rattus norvegicus [7] was 0; in the series listed under Rattus norvegicus [8], 0; in the series with Pneumocystis carinii [4], 4. The molecule further showed a Ki on Serine protease 1 [11] of 5 µM.
Take `Cl.Cl.N=C(N)c1ccc(OCCCCOc2ccc(C(=N)N)cc2Cl)c(Cl)c1`: the shift in melting temperature (ΔTm) in the series on Calf thymus DNA was determined as 8.9 °C. Besides, the No. of animals was 0 in the series with Rattus norvegicus [9] (in the assay text read “1.25 mg/kg/day” for “10 mg/kg/day”); 2 and 3 in the series with Pneumocystis carinii [3]; 1 with Pneumocystis carinii [4].
As to `Cl.N=C(N)c1ccc(NCCCCCNc2ccc(C(=N)N)cc2[N+](=O)[O-])c([N+](=O)[O-])c1`, the ΔTm with Calf thymus DNA turned out to be 12.7 °C. Further, the No. of animals is 2 and 1 with Pneumocystis carinii [3]; 3 in the series on Pneumocystis carinii [4]. The molecule also displayed an inhibitory constant (Ki) on Serine protease 1 [6] of 8 µM.
As for `Cl.N=C(N)c1ccc(NCCCCNc2ccc(C(=N)N)cc2N)c(N)c1`, in the series with Calf thymus DNA, the thermal shift (ΔTm) came to 10.5 °C. The No. of animals in the series on Pneumocystis carinii [2] is on record as 0; in the series on Pneumocystis carinii [4] it was 4. For the same molecule, in [5], the Toxicity entry is on record as “animals survived without observable distress”. Moreover, the affinity at Serine protease 1 [6], expressed as Ki, was 11.1 µM.
As to `Cl.Cl.N=C(N)c1cccc(OCCCCCCOc2cccc(C(=N)N)c2)c1`, the ΔTm in the series with Calf thymus DNA turned out to be 7.3 °C. Moreover, the No. of animals in the series with Pneumocystis carinii [2] is 1; with Pneumocystis carinii [4], 4. Moreover, the Toxicity result in series [5] is “animals survived without observable distress”. On Serine protease 1 [6], this molecule displayed a Ki of 4 µM.
In the same order, the values of `Cl.Cl.N=C(N)c1cccc(OCCCCCOc2cccc(C(=N)N)c2)c1` are 6.8 °C, 4, 3, “animals survived without observable distress” and 3.8 µM.
In the case of `N=C(N)c1ccc(OCCCCCOc2ccc(C(=N)N)cc2Br)c(Br)c1`, in the series with Rattus norvegicus [12], the No. of animals result is “Insoluble”.

For the origin of these results see ChEMBL document CHEMBL1124749, “Analogues of 1,5-bis(4-amidinophenoxy)pentane (pentamidine) in the treatment of experimental Pneumocystis carinii pneumonia” (J Med Chem, 1990).
